Experimental data reported in ChEMBL document CHEMBL4190210, “Derivatives of the Lignan 7'-Hydroxymatairesinol with Antioxidant Properties and Enhanced Lipophilicity” (J Nat Prod, 2017).

Tests used:
[1] = Antioxidant activity assessed as DPPH radical scavenging activity at test compound/DPPH volume ratio 1:1 after 1 hr by UV-spectrophotometric method; assay type: functional
Procedure, shortened: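 DPPH 200 µM in methanol. Antioxidant stocks were 1 mM in methanol, diluted to 2–200 µM. The reaction was started by adding 1 mL DPPH solution to 1 mL antioxidant solution (1:1). Samples were incubated 1 h, an interval chosen from a time-course study.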

[2] = Lipophilicity, log P of the compound; assay type: physicochemical; conditions: octanol/water
[3] = Lipophilicity, log Kw of the compound by reversed-phase UHPLC analysis; assay type: physicochemical; conditions: water/acetonitrile
Procedure, shortened: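 Binary elution with water and acetonitrile, each containing 0.1% formic acid. Detection by UV at 254 nm and by negative/positive ESIMS selected ion monitoring.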

[4] = Antioxidant activity assessed as DPPH radical scavenging activity at test compound/DPPH volume ratio 3:1 incubated under dark condition for 30 mins by spectrophotometric method; assay type: functional

Row | Structure (SMILES) | IC50 [1] | logKw [3] | further results
1 | CCCCCCCCCCCC(=O)OC(c1ccc(O)c(OC)c1)[C@H]1COC(=O)[C@@H]1Cc1ccc(O)c(OC)c1 (stereo partly specified) | 24.5 µM |  | 
2 | CCCCCCCC(=O)OC(c1ccc(O)c(OC)c1)[C@H]1COC(=O)[C@@H]1Cc1ccc(O)c(OC)c1 (stereo partly specified) | 24.1 µM |  | 
3 | CCCCCCCCOC(=O)c1cc(O)c(O)c(O)c1 [OCTYL_GALLATE] |  |  | logP [2]: 4.1
4 | COc1cc(C[C@H]2C(=O)OC[C@@H]2[C@H](O)c2ccc(O)c(OC)c2)ccc1O [HYDROXYMATAIRESINOL] | 20 µM | 1.49 | 
5 | O=C1O[C@H]([C@@H](O)CO)C(O)=C1O [ASCORBIC ACID] | 20.3 µM |  | IC50 [4]: 12.6 µM
6 | CCCCCCCCCCCCCCCCCC(=O)OC(c1ccc(O)c(OC)c1)[C@H]1COC(=O)[C@@H]1Cc1ccc(O)c(OC)c1 (stereo partly specified) | 25.2 µM |  | 
7 | Cc1c(C)c2c(c(C)c1O)CC[C@@](C)(CCC[C@H](C)CCC[C@H](C)CCCC(C)C)O2 (racemic) [ALPHA-TOCOPHEROL] | 23.5 µM |  | 
8 | CCCCCCCC(=O)O[C@@H](c1ccc(O)c(OC)c1)[C@H]1COC(=O)[C@@H]1Cc1ccc(O)c(OC)c1 |  | 3.12 | 
9 | CCCCCCCCCCCC(=O)O[C@H](c1ccc(O)c(OC)c1)[C@H]1COC(=O)[C@@H]1Cc1ccc(O)c(OC)c1 |  | 3.63 | 

Continued, in another order:

Row | IC50 [1] | logKw [3] | Structure (SMILES) | further results
10 |  | 5.5 | CCCCCCCCCCCCCCCCCC(=O)O[C@@H](c1ccc(O)c(OC)c1)[C@H]1COC(=O)[C@@H]1Cc1ccc(O)c(OC)c1 | 
11 | 34 µM |  | Cc1cc(C(C)(C)C)c(O)c(C(C)(C)C)c1 [BUTYLATED HYDROXYTOLUENE] | 
12 |  | 3.68 | CCCCCCCCCCCC(=O)O[C@@H](c1ccc(O)c(OC)c1)[C@H]1COC(=O)[C@@H]1Cc1ccc(O)c(OC)c1 | 
13 |  | 5.43 | CCCCCCCCCCCCCCCCCC(=O)O[C@H](c1ccc(O)c(OC)c1)[C@H]1COC(=O)[C@@H]1Cc1ccc(O)c(OC)c1 | 
14 |  | 3.06 | CCCCCCCC(=O)O[C@H](c1ccc(O)c(OC)c1)[C@H]1COC(=O)[C@@H]1Cc1ccc(O)c(OC)c1 | 
